≈ marks a conversion by molar mass, not a printed value.
Experiments:
Aspergillus flavus = experiment: Antifungal activity against Aspergillus flavus TCC 204304 after 48 hrs by two fold serial dilution method; assay type: functional; conditions: TCC 204304, 48 h
Outline: (§1)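 Moulds grown on potato dextrose agar, 30 °C, 4 days; inoculum adjusted to about 5×10^3 CFU/mL. Two-fold serial dilutions in RPMI-1640 broth, 100 to 0.78 μg/mL final, mixed with equal volume of cell suspension; incubated 30 °C, 48 h. MIC = lowest concentration inhibiting growth, judged visually and by OD530.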

Candida albicans [1] = experiment: Fungicidal activity against drug resistant Candida albicans DF2672R at 1 time MIC after 1 hr by time kill assay relative to control; assay type: functional
Outline: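 Cells at 10^5–10^6 CFU/mL exposed to 1×, 2×, 4× or 8× MIC at 35 °C. Samples taken at 0.5, 1, 2, 4, 8 and 24 h, serially diluted in PBS and plated on SDA. CFU counted after 24 h at 35 °C; biological replicates.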

Candida albicans [2] = experiment: Antifungal activity against Candida albicans ATCC 10231 after 24 hrs by two fold serial dilution method; assay type: functional; conditions: ATCC 10231, 24 h
Outline: (§2)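 Candida grown on Sabouraud dextrose agar at 35 °C for 24 h, adjusted to ~5×10^3 CFU/mL. Two-fold dilutions from 100 to 0.78 μg/mL in Sabouraud dextrose broth, incubated at 35 °C for 24 h. MIC is the lowest concentration inhibiting growth by eye and by OD600. CLSI-based with minor modifications.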

Candida albicans [3] = experiment: Synergistic antifungal activity against drug resistant Candida albicans DF2672R after 24 hrs in presence of natamycin by checkerboard assay; assay type: functional
Outline: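 Checkerboard combination of each compound with a second antifungal, following a previously reported procedure. FIC = MIC of A in combination/MIC of A alone + MIC of B in combination/MIC of B alone.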

Fusarium solani [4] = experiment: Antifungal activity against Fusarium solani 52628 after 48 hrs by two fold serial dilution method; assay type: functional; conditions: Fusarium solani, 52628, 48 h; outline: as §1
Lipid bilayer = experiment: Induction of membrane permiablization in calcein loaded DOPC/DOPE/PI large unilamellar vesicles assessed as calcein leakage at 1:8 compound to lipid ratio after 1 to 2 hrs by […] fluorescence assay relative to control
Outline: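 LUVs (DOPC/DOPE/PI 2:1:1 with 15 wt % ergosterol, about 100 nm) made by film hydration and extrusion, loaded with 80 mM calcein in HEPES buffer pH 7.4. Free dye removed by G-50 column. Compound added in 0.5% DMF at 50 μM final phospholipid. Emission read at 520 nm (excitation 490 nm); leakage normalized to 1% Triton X-100.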

[5] = Cytotoxicity against human corneal fibroblasts assessed as reduction in cell viability after 4 hrs by LDH assay; assay type: cell-based; conditions: Corneal fibroblast
Outline: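 LDH release assay on human corneal fibroblasts seeded at 10000 cells per well, exposed to a range of compound concentrations up to 100 μM. 1% Triton X-100 served as positive control and 0.5% DMSO as negative control; biological replicates.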

Fusarium solani [6] = experiment: Antifungal activity against Fusarium solani 62877 after 48 hrs by two fold serial dilution method; assay type: functional; conditions: Fusarium solani, 62877, 48 h; outline: as §1
Staphylococcus aureus = experiment: Antibacterial activity against methicillin resistant Staphylococcus aureus DM9808R by two fold serial dilution method; assay type: functional
Outline: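 Broth microdilution per CLSI guidelines with minor modifications, run in Mueller−Hinton broth; MIC is the lowest concentration giving no visible growth.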

Aspergillus fumigatus = experiment: Antifungal activity against Aspergillus fumigatus TCC 90906 after 48 hrs by two fold serial dilution method; assay type: functional; conditions: TCC 90906, 48 h; outline: as §1
Candida albicans [7] = experiment: Antifungal activity against drug resistant Candida albicans DF2672R after 24 hrs by two fold serial dilution method; assay type: functional; outline: as §2
[8] = Dissociation constant, pKa of compound; assay type: physicochemical
Candida albicans [9] = experiment: Antifungal activity against Candida albicans ATCC24433 after 24 hrs by two fold serial dilution method; assay type: functional; conditions: ATCC24433, 24 h; outline: as §2
Fusarium solani [10] = experiment: Antifungal activity against Fusarium solani MYA3636 after 48 hrs by two fold serial dilution method; assay type: functional; conditions: MYA3636, 48 h; outline: as §1
Fusarium oxysporum = experiment: Antifungal activity against Fusarium oxysporum MYA3461 after 48 hrs by two fold serial dilution method; assay type: functional; conditions: MYA3461, 48 h; outline: as §1
Candida albicans [11] = experiment: Antifungal activity against Candida albicans ATCC90028 after 24 hrs by two fold serial dilution method; assay type: functional; conditions: ATCC90028, 24 h; outline: as §2

`COc1c(OCC(O)CNC(=N)N)cc2oc3cc(OCC(O)CNC(=N)N)c(CC=C(C)C)c(O)c3c(=O)c2c1CC=C(C)C` (stereo unspecified) showed an MIC (Aspergillus flavus) of 6.25 µg/mL (≈ 9.75 µM), an Activity (Candida albicans [1]) of 91% and an MIC (Candida albicans [2]) of 0.78 µg/mL (≈ 1.22 µM). For the same molecule, the “fractional inhibitory concentration index (FICI)” value (Candida albicans [3]) was 1.08, the MIC (Fusarium solani [4]) was 3.13 µg/mL (≈ 4.88 µM) and the Activity (Lipid bilayer) was 43.8%. It also gave an IC50 [5] of over 100 µM, an MIC (Fusarium solani [6]) of 3.13 µg/mL (≈ 4.88 µM) and an MIC (Staphylococcus aureus) of 1.56 to 3.13 µg/mL (≈ 2.43 to 4.88 µM). The MIC (Aspergillus fumigatus) was 6.25 µg/mL (≈ 9.75 µM), the MIC (Candida albicans [7]) was 0.78 µg/mL (≈ 1.22 µM) and the pKa [8] was 12.5. For the same molecule, the MIC (Candida albicans [9]) was 0.78 µg/mL (≈ 1.22 µM), the MIC (Fusarium solani [10]) was 3.13 µg/mL (≈ 4.88 µM) and the MIC (Fusarium oxysporum) was 1.56 µg/mL (≈ 2.43 µM). For the same molecule, the MIC (Candida albicans [11]) was 0.78 µg/mL (≈ 1.22 µM).

Source: ChEMBL document CHEMBL4028907, “Semisynthesis and Biological Evaluation of Xanthone Amphiphilics as Selective, Highly Potent Antifungal Agents to Combat Fungal Resistance” (J Med Chem, 2017)
